Source: ChEMBL document CHEMBL1147099, “In vitro and in vivo antibacterial activities of heteroaryl isothiazolones against resistant gram-positive pathogens” (Antimicrob Agents Chemother, 2007)
≈ marks a conversion by molar mass, not a printed value.

Assays:
[1] = tested on: Staphylococcus aureus; experiment: Antibacterial activity in CD1 mouse inoculated with methicillin-resistant Staphylococcus aureus ATCC 33591 in thigh assessed as reduction of bacterial population at 10 mg/kg, sc after 4 hrs; assay type: functional; details: route subcutaneous
In short: (§1)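 Female CD-1 mice (19 to 28 g) were made neutropenic with cyclophosphamide 150 mg/kg i.p. at 4 days and 1 day before infection. Each thigh was injected i.m. with 0.1 ml of S. aureus suspension. A single s.c. dose was given 2 h postinfection, in groups of three mice. Thighs were homogenized in PBS and plated on trypticase soy agar overnight at 37°C. CFU/thigh was compared with controls at the time of treatment.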

[2] = tested on: Enterococcus faecalis; experiment: Antibacterial activity against Enterococcus faecalis; assay type: functional
In short: (§2)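 Aerobic isolates run by CLSI broth microdilution in cation-adjusted Mueller-Hinton II broth (streptococci plus 2–5% lysed horse blood), about 5 × 10^5 CFU/ml final; 24 h at 35–37°C aerobically; MIC read as lowest concentration without visible growth.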

[3] = tested on: Streptococcus viridans; experiment: Antibacterial activity against Streptococcus viridans after 24 hrs by broth microdilution method; assay type: functional
In short: (§3)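 CLSI broth microdilution in cation-adjusted Mueller-Hinton II broth, final inoculum about 5 × 10^5 CFU/ml for most strains; streptococci supplemented with 2–5% lysed horse blood, H. influenzae in Haemophilus test medium. Aerobic incubation at 35–37°C for 24 h; MIC = lowest concentration with no visible growth.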

[4] = tested on: Staphylococcus aureus; experiment: Antibacterial activity in CD1 mouse inoculated with methicillin-resistant Staphylococcus aureus ATCC 33591 in thigh assessed as reduction of bacterial population at 10 mg/kg, sc after 8 hrs; assay type: functional; details: route subcutaneous; in short: as §1
[5] = tested on: Enterococcus faecium; experiment: Antibacterial activity against Enterococcus faecium; assay type: functional; in short: as §2
[6] = tested on: Staphylococcus aureus; experiment: Antibacterial activity in CD1 mouse inoculated with methicillin-resistant Staphylococcus aureus ATCC 33591 in thigh assessed as reduction of bacterial population at 10 mg/kg, sc after 6 hrs; assay type: functional; details: route subcutaneous; in short: as §1
[7] = tested on: Staphylococcus aureus; experiment: Antibacterial activity against methicillin-resistant Staphylococcus aureus after 24 hrs by broth microdilution method; assay type: functional
In short: (§4)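 Broth microdilution per CLSI in cation-adjusted Mueller-Hinton II broth, final inoculum approximately 5 × 10^5 CFU/ml. Plates were incubated aerobically at 35 to 37°C for 24 h. MIC was the lowest concentration giving no visible growth. Reserpine, where used, was at a final concentration of 20 μg/ml.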

[8] = tested on: Streptococcus pneumoniae; experiment: Antibacterial activity against Streptococcus pneumoniae by agar dilution method; assay type: functional
[9] = tested on: Staphylococcus aureus; experiment: Antibacterial activity in CD1 mouse inoculated with methicillin-sensitive Staphylococcus aureus ATCC 13709 in thigh assessed as reduction of bacterial population at 10 mg/kg, sc after 24 hrs; assay type: functional; details: route subcutaneous; in short: as §1
[10] = tested on: Staphylococcus aureus; experiment: Antibacterial activity in CD1 mouse inoculated with methicillin-resistant Staphylococcus aureus ATCC 33591 in thigh assessed as reduction of bacterial population at 10 mg/kg, sc after 24 hrs; assay type: functional; details: route subcutaneous; in short: as §1
[11] = tested on: Staphylococcus aureus; experiment: Antibacterial activity against methicillin-susceptible Staphylococcus aureus after 24 hrs by broth microdilution method; assay type: functional; in short: as §4
[12] = tested on: Staphylococcus aureus; experiment: Antibacterial activity in CD1 mouse inoculated with methicillin-sensitive Staphylococcus aureus ATCC 13709 in thigh assessed as reduction of CFU/thigh at 10 mg/kg, sc after 4 hrs; assay type: functional; details: route subcutaneous; in short: as §1
[13] = tested on: Staphylococcus aureus; experiment: Antibacterial activity against ethidium bromide-resistant Staphylococcus aureus BSA678 after 24 hrs by broth microdilution method; assay type: functional; details: BSA678, 24 h; in short: as §4
[14] = tested on: Staphylococcus aureus; experiment: Antibacterial activity against […] Staphylococcus aureus ATCC 29213 in presence of 20 ug/ml reserpine after 24 hrs by broth microdilution method; assay type: functional; details: ATCC 29213, 24 h; in short: as §4
[15] = tested on: Staphylococcus aureus; experiment: Antibacterial activity against ethidium bromide-resistant Staphylococcus aureus Mu50 after 24 hrs by broth microdilution method; assay type: functional; details: Mu50, 24 h; in short: as §4
[16] = tested on: Staphylococcus aureus; experiment: Antibacterial activity against ethidium bromide-resistant Staphylococcus aureus Mu50 in presence of 20 ug/ml reserpine after 24 hrs by broth microdilution method; assay type: functional; details: Mu50, 24 h; in short: as §4
[17] = tested on: Staphylococcus aureus; experiment: Antibacterial activity against […] Staphylococcus aureus ATCC 29213 after 24 hrs by broth microdilution method; assay type: functional; details: ATCC 29213, 24 h; in short: as §4
[18] = tested on: Staphylococcus aureus; experiment: Antibacterial activity against ethidium bromide-resistant Staphylococcus aureus BSA643 after 24 hrs by broth microdilution method; assay type: functional; details: BSA643, 24 h; in short: as §4
[19] = Cmax in mouse at 50 mg/kg, sc; assay type: ADME, organism-based; set-up: dose 50 mg/kg, route subcutaneous; details: in vivo
In short: (§5)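 Fasted mice given one subcutaneous dose (20 or 50 mg/kg); blood taken from groups of three at 0.08, 0.25, 0.5, 1, 2, 4, 8, 24 h. Plasma protein-precipitated with cold acetonitrile plus internal standard, LC-MS/MS (C8, positive ESI, SRM); calibration 5–15,000 ng/ml. Noncompartmental analysis of mean concentrations; AUC to last quantifiable point by linear trapezoidal rule.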

[20] = Tmax in mouse at 20 mg/kg, sc; assay type: ADME, organism-based; set-up: dose 20 mg/kg, route subcutaneous; details: in vivo; in short: as §5
[21] = tested on: Neisseria gonorrhoeae; experiment: Antibacterial activity against Neisseria gonorrhoeae after 24 hrs by broth microdilution method; assay type: functional; in short: as §3
[22] = AUC (0-24 hrs) in mouse at 50 mg/kg, sc; assay type: ADME, organism-based; set-up: time < 24 hr, dose 50 mg/kg, route subcutaneous; details: plasma; in short: as §5
[23] = Cmax in mouse at 20 mg/kg, sc; assay type: ADME, organism-based; set-up: dose 20 mg/kg, route subcutaneous; details: in vivo; in short: as §5
[24] = AUC (0-24 hrs) in mouse at 20 mg/kg, sc; assay type: ADME, organism-based; set-up: time < 24 hr, dose 20 mg/kg, route subcutaneous; details: plasma; in short: as §5
[25] = Tmax in mouse at 50 mg/kg, sc; assay type: ADME, organism-based; set-up: dose 50 mg/kg, route subcutaneous; details: in vivo; in short: as §5
[26] = tested on: Staphylococcus aureus; experiment: microbe, parasite or virus in culture; details: Mu50
[27] = tested on: Staphylococcus aureus; experiment: Effect on cellular viability of methicillin-sensitive Staphylococcus aureus ATCC 29213 by measuring the time required for recovery at 10 times MIC after 1 hr; assay type: functional
In short: (§6)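 S. aureus in log phase, approximately 2–4 × 10^7 CFU/ml in CAMHB, was exposed to 10× MIC for 1 h at 35 to 37°C with shaking, then diluted 1:1,000 into prewarmed CAMHB. Viable counts were taken hourly for 4 to 8 h. PAE = T − C, the time to a 1-log10 rise, treated versus untreated. Mean of two independent experiments.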

[28] = tested on: Staphylococcus aureus; experiment: Effect on cellular viability of methicillin-resistant Staphylococcus aureus Mu50 at 10 times MIC by measuring the time required for recovery at 10 times MIC after 1 hr; assay type: functional; in short: as §6
[29] = Plasma half life in mouse at 50 mg/kg, sc; assay type: ADME, organism-based; set-up: dose 50 mg/kg, route subcutaneous
[30] = tested on: Streptococcus pyogenes; experiment: Antibacterial activity against Streptococcus pyogenes; assay type: functional; in short: as §2
[31] = Plasma half life in mouse at 20 mg/kg, sc; assay type: ADME, organism-based; set-up: dose 20 mg/kg, route subcutaneous

Compound | MIC50 [2] [µg/mL] | MIC90 [2] [µg/mL] | MIC50 [3] [µg/mL] | MIC90 [3] [µg/mL] | MIC50 [5] [µg/mL] | MIC90 [5] [µg/mL] | MIC50 [7] [µg/mL] | MIC90 [7] [µg/mL] | MIC50 [8] [µg/mL] | MIC90 [8] [µg/mL] | MIC50 [11] [µg/mL] | MIC90 [11] [µg/mL] | MIC [13] [µg/mL] | MIC [14] [µg/mL] | MIC [15] [µg/mL] | MIC [16] [µg/mL] | MIC [17] [µg/mL] | MIC [18] [µg/mL] | Cmax [19] [ng/mL] | Tmax [20] [min] | also measured
CN[C@H](CC(C)C)C(=O)N[C@H]1C(=O)N[C@@H](CC(N)=O)C(=O)N[C@H]2C(=O)N[C@H]3C(=O)N[C@H](C(=O)N[C@H](C(=O)O)c4cc(O)cc(O)c4-c4cc3ccc4O)[C@H](O)c3ccc(c(Cl)c3)Oc3cc2cc(c3O[C@@H]2O[C@H](CO)[C@@H](O)[C@H](O)[C@H]2O[C@H]2C[C@](C)(N)[C@H](O)[C@H](C)O2)Oc2ccc(cc2Cl)[C@H]1O [VANCOMYCIN] | 2 (≈ 1.38 µM) | > 32 | 0.5 (≈ 0.345 µM) | 1 (≈ 0.69 µM) | > 32 | > 32 | 1 (≈ 0.69 µM) | 8 (≈ 5.52 µM) | 0.5 (≈ 0.345 µM) | 0.5 (≈ 0.345 µM) | 1 (≈ 0.69 µM) | 2 (≈ 1.38 µM) |  |  |  |  |  |  |  |  | CFU/ml [1]: 0.32; CFU/ml [4]: 0.58; CFU/ml [6]: 0.49; CFU/ml [9]: 1.37; CFU/ml [10]: 0.31; CFU/ml [12]: 0.31
CC[n+]1c(-c2ccccc2)c2cc(N)ccc2c2ccc(N)cc21.[Br-] [HOMIDIUM BROMIDE] |  |  |  |  |  |  |  |  |  |  |  |  | 4 | 0.03 | 64 | 64 | 4 | 16 |  |  | 
O=C(O)c1cn(C2CC2)c2cc(N3CCNCC3)c(F)cc2c1=O [CIPROFLOXACIN] |  |  |  |  |  |  |  |  |  |  |  |  | > 64 | 0.25 | 32 (≈ 96.6 µM) | 32 | 0.25 (≈ 0.754 µM) | 128 (≈ 386 µM) | 7720 | 30 | MIC50 [21]: 0.004 µg/mL (≈ 0.0121 µM); MIC90 [21]: 0.008 µg/mL (≈ 0.0241 µM); AUC(0-t) at 24 h [22]: 14400 ng·h/mL; Cmax [23]: 3360 ng/mL; AUC(0-t) at 24 h [24]: 5950 ng·h/mL; Tmax [25]: 30 min; MIC [26]: > 64 µg/mL
COc1c(N2C[C@@H]3CCCN[C@@H]3C2)c(F)cc2c(=O)c(C(=O)O)cn(C3CC3)c12 [MOXIFLOXACIN] |  |  |  |  |  |  |  |  |  |  |  |  | > 64 |  | 4 (≈ 9.96 µM) |  | 0.06 (≈ 0.149 µM) | 16 (≈ 39.9 µM) |  |  | Post anitbiotic effect [27]: 1.6 h; Post anitbiotic effect [28]: 1.5 h; MIC [26]: 64 µg/mL (≈ 159 µM)
CCN1CC(C(=O)O)C(=O)c2cc(F)c(N3CCNCC3)cc21 (centres undefined) |  |  |  |  |  |  |  |  |  |  |  |  |  |  |  |  |  |  |  |  | Post anitbiotic effect [27]: 1.6 h
CC(=O)NCC1CN(c2ccc(N3CCOCC3)c(F)c2)C(=O)O1 (single isomer, unassigned) [LINEZOLID] | 2 (≈ 5.93 µM) | > 16 | 1 (≈ 2.96 µM) | 1 (≈ 2.96 µM) | 2 (≈ 5.93 µM) | 2 (≈ 5.93 µM) | 2 (≈ 5.93 µM) | 2 (≈ 5.93 µM) | 1 (≈ 2.96 µM) | 1 (≈ 2.96 µM) | 2 (≈ 5.93 µM) | 2 (≈ 5.93 µM) |  |  |  |  |  |  | 25500 | 30 | half-life [29]: 131 min; MIC50 [30]: 1 µg/mL (≈ 2.96 µM); MIC90 [30]: 1 µg/mL (≈ 2.96 µM); half-life [31]: 70.2 min; AUC(0-t) at 24 h [22]: 112000 ng·h/mL; Cmax [23]: 12200 ng/mL; AUC(0-t) at 24 h [24]: 29100 ng·h/mL; Tmax [25]: 60 min
